From PubChem BioAssay
Active and inactive are the calls of the source.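 How the source made its calls, unless noted: active means Her2 level under about 52% in both replicate screens, with viability over 70% of control (limit read from the data); inconclusive means Her2 under the limit in one screen only, or viability under 70%; inactive means Her2 level above the set limit.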

Tests used:
[1] = Her2 expression decrease, cell viability multiplex – SKBR3 breast tumor cells, AlphaScreen, ATP viability, primary screen (AID 461); settings: SKBR3 Her2 protein level, 18-24 h, measured here: SKBR3 viability, ATP luminescence, at 10 µM;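 on Her2 level: lower value means less Her2 protein in the cells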;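 on viability: percent of carrier control wells set as 100% viability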
[2] = molecular target: Receptor tyrosine-protein kinase erbB-2 (Homo sapiens) (UniProt P04626); assay: as above; settings: 18-24 h, at 10 µM, stronger effect = lower value
[3] = reduced viability of SK-BR-3 breast cancer cells – cell-based, 24 h, human, pilot screen (AID 572;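 active means viability at or below 10% of carrier control in both of two separate runs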;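 further: compound exposure lasted between 18 and 24 h rather than exactly 24 h; 100% = carrier-treated control wells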); settings: SK-BR-3 viability, CellTiter-Glo luminescence, at 10 µM, stronger effect = lower value
[4] = HUVEC growth inhibition – cell-based, human, primary screen (AID 575;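 active means viability at or below 30% in both replicate assays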;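 further: 100% = median of untreated cell wells with 0.1% DMSO on each plate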); settings: HUVEC proliferation, CellTiter-Glo luminescence, 72 h; at 10 µM; stronger effect = lower value
Method in brief: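 Test system: HUVEC primary cells. Quantity: 1250 endothelial cells in each well. Dosing: single-point 10 µM, DMSO 0.1% final. Incubation: 72 h treatment at 37 °C. Measured by: CTG luminescence. Control set: DMSO cell controls and MePR drug controls. Plate: collagen-coated 384-well format.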

[5] = H69AR cell proliferation blockers – human, duplicate replicates, primary screen (AID 580;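 active means viability at or under a set limit in both replicates, limit being median viability minus 3 SD, cut at about 48% in these data, passing the limit was not always enough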;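 further: 100% = mean luminescence of untreated wells and 0% = no signal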); settings: H69AR lung tumor cells viability, ATP luminescence, 72 h; at 10 µM; stronger effect = lower value
[6] = MRP1 drug-resistance reversers in H69AR cells – cell-based, doxorubicin co-treatment, pilot screen (AID 601;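 active means viability loss from added drug above about 55%, and viability with drug at most 40%, in both replicates, limit read from the data, passing the limit was not always enough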); settings: CellTiter-Glo, 72 h, at 10 µM; for differential viability (reversal): stronger effect = higher value
[7] = yeast transport mutant growth inhibition pilot in 384-well plates, post-Golgi transport modulator project (AID 636; in the data active means inhibition above about 31%); settings: absorbance 615 nm, about 18 h, stronger effect = higher value
[8] = growth suppression of yeast trafficking mutant, preliminary HTS, modulators of trafficking downstream of Golgi apparatus project, 1536-format plate, OD 615 nm (AID 637; in the data active means inhibition above about 30%); settings: yeast transport mutant growth, absorbance 615 nm, 18 h; stronger effect = higher value
[9] = H69AR cells + 2 uM doxorubicin, measured here: viability with 2 uM doxorubicin, stronger effect = lower value
[10] = H69AR cells, compound alone cytotoxicity

Chain of Receptor tyrosine-protein kinase erbB-2 (Homo sapiens) (P04626 whole entry, looked up): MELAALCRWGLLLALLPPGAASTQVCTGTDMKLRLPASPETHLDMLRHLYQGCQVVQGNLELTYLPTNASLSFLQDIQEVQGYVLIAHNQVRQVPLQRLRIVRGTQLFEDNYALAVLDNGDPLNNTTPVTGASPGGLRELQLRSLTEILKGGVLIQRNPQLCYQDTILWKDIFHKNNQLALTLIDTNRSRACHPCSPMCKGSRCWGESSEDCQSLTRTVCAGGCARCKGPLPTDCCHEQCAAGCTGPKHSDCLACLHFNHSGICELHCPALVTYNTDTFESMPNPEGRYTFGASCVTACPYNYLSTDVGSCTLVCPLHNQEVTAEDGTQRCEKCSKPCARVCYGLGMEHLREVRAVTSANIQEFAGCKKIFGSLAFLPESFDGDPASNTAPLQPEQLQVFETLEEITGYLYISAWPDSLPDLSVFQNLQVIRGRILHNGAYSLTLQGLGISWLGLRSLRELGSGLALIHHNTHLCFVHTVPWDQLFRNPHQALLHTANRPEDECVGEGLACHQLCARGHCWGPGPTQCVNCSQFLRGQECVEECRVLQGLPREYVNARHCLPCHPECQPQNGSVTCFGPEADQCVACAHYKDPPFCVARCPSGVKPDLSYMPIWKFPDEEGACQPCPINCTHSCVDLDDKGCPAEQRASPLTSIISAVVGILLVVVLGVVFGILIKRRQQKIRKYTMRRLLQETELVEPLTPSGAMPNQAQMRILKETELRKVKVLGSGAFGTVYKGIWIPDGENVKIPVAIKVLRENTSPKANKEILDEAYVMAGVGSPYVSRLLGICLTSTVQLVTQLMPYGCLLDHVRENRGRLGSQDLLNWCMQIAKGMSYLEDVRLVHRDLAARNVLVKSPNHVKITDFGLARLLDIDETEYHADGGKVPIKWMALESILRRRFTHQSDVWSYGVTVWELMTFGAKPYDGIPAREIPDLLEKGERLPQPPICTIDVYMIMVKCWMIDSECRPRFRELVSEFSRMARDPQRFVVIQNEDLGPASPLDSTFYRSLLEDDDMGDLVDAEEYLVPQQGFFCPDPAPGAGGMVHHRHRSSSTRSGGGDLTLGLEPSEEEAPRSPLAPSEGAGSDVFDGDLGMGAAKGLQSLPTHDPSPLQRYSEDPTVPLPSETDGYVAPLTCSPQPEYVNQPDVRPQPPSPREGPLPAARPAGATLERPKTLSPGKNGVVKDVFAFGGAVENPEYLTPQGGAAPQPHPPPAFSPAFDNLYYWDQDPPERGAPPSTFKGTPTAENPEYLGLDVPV

SMILES | viability [1] [%] | Her2 level [2] | viability [3] | viability [4] | viability [5] | differential viability (reversal) ([6]; H69AR cells + 2 uM doxorubicin) | viability [6, 9] [%] | viability [6, 10] [%] | inhibition [7] | inhibition [8]
CC(C)CCNC(=O)CCNS(=O)(=O)c1ccc(Cl)cc1 | 110 | 95% (inactive) | 110% (inactive) | 99.7% (inactive) | 94.1% (inactive) | -0.295% (inactive) | 94.4 | 94.1 | -1.71% (inactive) | -4.03% (inactive)
CCOC(=O)CSc1nnc(CCc2nc3ccccc3[nH]2)n1C | 118 | 112% (inactive) | 118% (inactive) | 87.5% (inactive) | 102% (inactive) | 1.34% (inactive) | 101 | 102 | -4.93% (inactive) | -7.78% (inactive)
OC(CNCC1COc2ccccc2O1)COCc1cccs1 (stereo not given) | 98 | 89.5% (inactive) | 98% (inactive) | 87.5% (inactive) | 83.1% (inactive) | 0.95% (inactive) | 82.1 | 83.1 | -2.08% (inactive) | -7.94% (inactive)
COC(=O)c1cc(Br)c(=O)n(-c2nccs2)c1 | 121 | 93.5% (inactive) | 121% (inactive) | 107% (inactive) | 96.5% (inactive) | 9.32% (inactive) | 87.2 | 96.5 | -4.27% (inactive) | -6.39% (inactive)
C=CCn1c(=O)c2ccccc2n2c(SCC(=O)Nc3cc(C)on3)nnc12 | 92.5 | 89% (inactive) | 92.5% (inactive) | 87% (inactive) | 98.3% (inactive) | 10.6% (inactive) | 87.7 | 98.3 | -3.65% (inactive) | 1.75% (inactive)
CC(=O)Nc1ccc(S(=O)(=O)n2nc(C)cc2C)cc1 | 105 | 106% (inactive) | 105% (inactive) | 111% (inactive) | 105% (inactive) | 5.88% (inactive) | 98.9 | 105 | -6.45% (inactive) | 10.3% (inactive)
CCOC(=O)c1ccc(N2C(=O)CC(N3CCN(C/C=C/c4ccccc4)CC3)C2=O)cc1 (stereo not given) | 84 | 91.5% (inactive) | 84% (inactive) | 91.4% (inactive) | 84.3% (inactive) | -1.62% (inactive) | 85.9 | 84.3 | -0.64% (inactive) | -2.5% (inactive)
COc1ccc2nc3oc(C(=O)N4CCCCC4)cc3cc2c1 | 98 | 90.5% (inactive) | 98% (inactive) | 86.5% (inactive) | 86.7% (inactive) | 2.71% (inactive) | 83.9 | 86.7 | -5.26% (inactive) | -3.67% (inactive)
Cc1cccc(CCNC(=O)C2CCCN(S(=O)(=O)c3cnc[nH]3)C2)c1 (stereo not given) | 99.5 | 106% (inactive) | 99.5% (inactive) | 103% (inactive) | 89.4% (inactive) | 3.16% (inactive) | 86.2 | 89.4 | -4.93% (inactive) | -1.97% (inactive)
O=C(CSc1nccn1-c1cccc(Cl)c1)NC1CCCC1 | 95.5 | 86% (inactive) | 95.5% (inactive) | 95.5% (inactive) | 111% (inactive) | 10.3% (inactive) | 101 | 111 | 0.91% (inactive) | 14.1% (inactive)
CCc1nnc(NC(=O)c2ccc(S(=O)(=O)NC3CCCCC3)cc2)s1 | 86.5 | 69.5% (inactive) | 86.5% (inactive) | 74% (inactive) | 80.1% (inactive) | 43% (inactive) | 37.1 | 80.1 | -5.68% (inactive) | -8.33% (inactive)
CCc1cc(C(=O)OC)c(NC(=O)CCC(=O)O)s1 | 96.5 | 96% (inactive) | 96.5% (inactive) | 87.6% (inactive) | 107% (inactive) | 17.8% (inactive) | 89.1 | 107 | -2.53% (inactive) | 0% (inactive)
O=S(=O)(c1ccc2c(c1)nc1n2CCC1)N1CCOCC1 | 102 | 87% (inactive) | 102% (inactive) | 102% (inactive) | 98.9% (inactive) | 7.71% (inactive) | 91.2 | 98.9 | -0.26% (inactive) | -4.44% (inactive)
CCOC(=O)CNC(=O)Nc1nnc(-c2ccc(OCC)cc2)o1 | 99 | 92% (inactive) | 99% (inactive) | 105% (inactive) | 98.3% (inactive) | 8% (inactive) | 90.3 | 98.3 | -1.08% (inactive) | -3.02% (inactive)
COC(=O)CSc1cc(C)nc(NC(C)=O)n1 | 93.5 | 83.5% (inactive) | 93.5% (inactive) | 102% (inactive) | 101% (inactive) | 6.47% (inactive) | 94.2 | 101 | -3.92% (inactive) | -0.95% (inactive)
Cn1cccc1-c1cc(C(=O)O)[nH]n1 | 129 | 110% (inactive) | 129% (inactive) | 106% (inactive) | 93.8% (inactive) | -7.12% (inactive) | 101 | 93.8 | -4.61% (inactive) | 1.64% (inactive)
Cc1cc(C(=O)NCc2cccnc2)n(-c2ccccc2)n1 | 93.5 | 97% (inactive) | 93.5% (inactive) | 102% (inactive) | 107% (inactive) | 14.4% (inactive) | 92.9 | 107 | -0.93% (inactive) | -6.07% (inactive)
Nc1nc(-n2cnnc2)nn1-c1ccccc1 | 92 | 116% (inactive) | 92% (inactive) | 85.6% (inactive) | 101% (inactive) | 11.4% (inactive) | 89.9 | 101 | 0.13% (inactive) | -8.5% (inactive)
Cn1c(-c2ccccc2)cc(=O)c2ccccc21 | 98.5 | 109% (inactive) | 98.5% (inactive) | 102% (inactive) | 96.6% (inactive) | -6.83% (inactive) | 103 | 96.6 | -1.43% (inactive) | -2.13% (inactive)
COC(=O)c1ccccc1NC(=O)CC(NCc1ccccc1)C(=O)O (stereo not given) | 102 | 111% (inactive) | 102% (inactive) | 103% (inactive) | 104% (inactive) | 0.78% (inactive) | 103 | 104 | -2.11% (inactive) | -12.3% (inactive)
O=C(COC(=O)CSc1nnc(-c2ccc(Cl)cc2)o1)NCc1ccc2c(c1)OCO2 | 98 | 84% (inactive) | 98% (inactive) | 90.8% (inactive) | 104% (inactive) | 3.27% (inactive) | 100 | 104 | -4.19% (inactive) | 0.79% (inactive)
CCOC(=O)N1CCN(c2c(N3CCc4ccccc4C3)c(=O)c2=O)CC1 | 87 | 86% (inactive) | 87% (inactive) | 99.9% (inactive) | 91.7% (inactive) | 6.33% (inactive) | 85.4 | 91.7 | -2% (inactive) | -3.11% (inactive)
CCOC(=O)C1CCCN(C(=O)c2ccc3c(=O)n(CCOC)c(=S)[nH]c3c2)C1 (stereo not given) | 94 | 83% (inactive) | 94% (inactive) | 80.6% (inactive) | 88.6% (inactive) | 11.5% (inactive) | 77.1 | 88.6 | -4.8% (inactive) | -0.33% (inactive)
O=C(CCN1C(=O)C2C3C=CC(C3)C2C1=O)NC1CCCc2ccccc21 (stereo not given) | 81 | 90.5% (inactive) | 81% (inactive) | 76.7% (inactive) | 94.2% (inactive) | 6.45% (inactive) | 87.7 | 94.2 | -1.89% (inactive) | 5.57% (inactive)
CS(=O)(=O)N1CCN(c2ccccc2NC(=O)c2ccc(-c3ccc(Cl)cc3Cl)o2)CC1 | 78.5 | 96.5% (inactive) | 78.5% (inactive) | 76.7% (inactive) | 86.4% (inactive) | 10.2% (inactive) | 76.2 | 86.4 | -2.93% (inactive) | -3.49% (inactive)
COc1cc(OC)cc(C(=O)N2CCN(C(=O)c3ccc(OC)c(OC)c3)CC2)c1 | 100 | 104% (inactive) | 100% (inactive) | 86.1% (inactive) | 92.4% (inactive) | -11.1% (inactive) | 103 | 92.4 | -1.84% (inactive) | -6.45% (inactive)
O=C(COC(=O)c1cncc(Br)c1)NCCC1=CCCCC1 | 93.5 | 93% (inactive) | 93.5% (inactive) | 101% (inactive) | 97.5% (inactive) | 9.04% (inactive) | 88.4 | 97.5 | -1.28% (inactive) | -1.33% (inactive)
Cc1ccccc1-c1nc(Cc2ccccc2)no1 | 77.5 | 97.5% (inactive) | 77.5% (inactive) | 104% (inactive) | 102% (inactive) | 19.1% (inactive) | 82.5 | 102 | -0.51% (inactive) | -3.33% (inactive)
O=C(CCSc1nnc(-c2ccncc2)o1)Nc1ccccc1 | 90.5 | 80.5% (inactive) | 90.5% (inactive) | 108% (inactive) | 100% (inactive) | 10.3% (inactive) | 89.8 | 100 | -0.79% (inactive) | 5.27% (inactive)
